This is a sample that favours compounds with a hit; in the whole collection about 4.1% have one here.
KCNK9 block: KCNK9 potassium channel inhibitors, primary screen, HEK293 cells, thallium flux; Potassium channel subfamily K member 9 (Homo sapiens), Q9NPC2; FluxOR thallium flux fluorescence; hits give low values; B-score at 10 µM; 1.2% of 310,000 active; AID 488922, 2010;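 active = ratio B-score over 3 SD below the library mean, with starting fluorescence within 5 SD of its mean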;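 note: negative B-score means less thallium flux so channel inhibition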
KCNK3 inh: human KCNK3 channel inhibitors, primary screen, CHO cells, FluxOR thallium flux, B-score. B-score at 10 µM. 0.84% of 340,000 active. FluxOR fluorescence; hits give low values. Potassium channel subfamily K member 3 (Homo sapiens), O14649;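 active = B-score under library mean minus 4 SD, starting fluorescence ratio at most library mean plus 5 SD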;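 note: more negative B-score means stronger inhibition of thallium flux through KCNK3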
KCNQ1 pot: potentiators or activators of KCNQ1 channel, primary screen, cell-based, thallium flux, high-throughput; CHO-K1 KCNQ1, thallium flux FluxOR fluorescence; hits give high values; AID 2648, 2010; B-score at 10 µM; Potassium voltage-gated channel subfamily KQT member 1 (Homo sapiens), P51787; 0.35% of 310,000 active;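 active = fluorescence ratio B-score, a plate-corrected score, at least three library SD, with initial intensity B-score within 5 SD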
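assay system = CHO-K1 cells stably expressing KCNQ1 | medium = assay buffer, equal DMSO in all wells | timing = 37 °C overnight plating, 90-min dark dye load, 20-min compound pretreatment | measured by = kinetic FluxOR thallium fluorescence, 10-s 1-Hz baseline, 110-s post-stimulus read | measure = fluorescence change relative to baseline, converted to B score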
hERG protect: hERG rescue from dofetilide block, primary screen, cell-based, CHO-hERG, FluxOR thallium flux, dofetilide IC70 | Voltage-gated inwardly rectifying potassium channel KCNH2 (Homo sapiens), Q12809 | dofetilide IC70 present | activation (rescue from dofetilide block), less the hit threshold, % at 10 µM | 0.51% of 310,000 active | AID 1511, 2009;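 active = activation above the mean of controls blocked by dofetilide plus 5 SD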;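 note: thallium influx through hERG after potassium depolarization seen as dye fluorescence rise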
KCNQ1 inh: inhibitors of human KCNQ1 channel, primary screen, cell-based, thallium flux, high-throughput. CHO-K1 KCNQ1, FluxOR thallium flux fluorescence; hits give high values. AID 2642, 2010. 1.3% of 310,000 active. B-score at 10 µM. Potassium voltage-gated channel subfamily KQT member 1 (Homo sapiens), P51787;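 active = compounds whose thallium flux B-score, printed positive for inhibition, exceeds three library SD while starting fluorescence stays within three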;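 note: channel opened by potassium depolarization with thallium stimulus after 20 min compound exposure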
KCC2 mod: KCC2 cotransporter modulators, thallium flux, primary screen, cell-based, HEK293 KCC2, FluoZin-2 fluorescence, MLSMR; Solute carrier family 12 member 5 (Homo sapiens), Q9H2X9; KCC2 cells, thallium flux FluoZin-2 fluorescence; B-score of Tl+ flux slope (higher = more flux/activation; lower = inhibition) at 10 µM; 2.2% of 190,000 active; AID 1456, 2008;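 active = thallium flux slope and its plate-corrected score both differing from the plate sample mean at a set confidence after two filtering rounds, in either direction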;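 note: slope of fluorescence scaled to starting intensity during 10 to 20 s after thallium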
Target sequence (Q9H2X9 whole entry, looked up): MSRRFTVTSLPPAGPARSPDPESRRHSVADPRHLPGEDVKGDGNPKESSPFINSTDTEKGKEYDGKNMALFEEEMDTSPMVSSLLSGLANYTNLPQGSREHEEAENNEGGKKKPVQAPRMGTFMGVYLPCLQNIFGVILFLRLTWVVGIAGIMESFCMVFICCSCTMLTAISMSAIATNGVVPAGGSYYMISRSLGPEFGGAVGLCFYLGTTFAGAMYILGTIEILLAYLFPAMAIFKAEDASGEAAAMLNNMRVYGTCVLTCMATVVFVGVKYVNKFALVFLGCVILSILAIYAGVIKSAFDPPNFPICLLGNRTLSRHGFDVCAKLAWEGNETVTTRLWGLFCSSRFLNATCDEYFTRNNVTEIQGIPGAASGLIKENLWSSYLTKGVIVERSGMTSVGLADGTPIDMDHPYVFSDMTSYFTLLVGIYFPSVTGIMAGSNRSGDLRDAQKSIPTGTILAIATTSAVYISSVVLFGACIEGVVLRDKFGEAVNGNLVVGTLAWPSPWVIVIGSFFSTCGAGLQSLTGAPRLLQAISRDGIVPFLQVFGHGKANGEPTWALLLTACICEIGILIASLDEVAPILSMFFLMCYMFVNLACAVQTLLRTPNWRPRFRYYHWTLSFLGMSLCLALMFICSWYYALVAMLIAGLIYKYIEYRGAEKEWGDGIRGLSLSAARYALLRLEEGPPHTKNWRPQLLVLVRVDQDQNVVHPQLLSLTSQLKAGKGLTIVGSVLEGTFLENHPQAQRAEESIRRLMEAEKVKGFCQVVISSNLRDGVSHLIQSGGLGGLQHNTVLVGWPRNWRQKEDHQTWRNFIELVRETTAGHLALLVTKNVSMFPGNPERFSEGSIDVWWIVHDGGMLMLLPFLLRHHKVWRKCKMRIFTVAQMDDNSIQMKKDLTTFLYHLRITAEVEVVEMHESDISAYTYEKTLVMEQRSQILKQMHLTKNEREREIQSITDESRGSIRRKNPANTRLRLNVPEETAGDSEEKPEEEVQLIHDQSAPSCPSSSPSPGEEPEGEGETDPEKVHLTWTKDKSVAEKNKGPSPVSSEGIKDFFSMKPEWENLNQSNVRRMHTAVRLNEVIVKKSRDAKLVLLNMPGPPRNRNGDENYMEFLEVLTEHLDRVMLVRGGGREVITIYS
KCC2 sec1: KCC2 modulators in sodium-free buffer, confirmation, cell-based, HEK293 KCC2, thallium flux, secondary assay; FluoZin2 fluorescence; hits give high values; normalised thallium flux (F/F0 slope) at 10 µM; 15% of 3,700 active; shares compounds with KCC2 mod;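 active = thallium flux slope above the same plate's solvent-only control mean plus 3 SD; inconclusive = the two replicate wells disagree; inactive = no significant difference from solvent-only control wells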
KCC2 bumet counter: thallium flux persisting under bumetanide in KCC2 cells, confirmation, counter-screen for KCC2 modulator project, cell-based, HEK293 KCC2, FluoZin2, secondary assay 3; normalized thallium flux at 10 µM; 49% of 3,700 active; shares compounds with KCC2 mod; HEK293-KCC2 + bumetanide/ouabain; hits give high values;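 active = thallium entry rate above the same plate's blocked-transporter control wells by more than 3 SD; inconclusive = the two repeat wells disagree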;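 note: raw slope of fluorescence over initial fluorescence between 10 and 20 s after thallium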
KCC2 sec2: KCC2 modulators without ouabain present, confirmation, cell-based, HEK293 KCC2, thallium flux, FluoZin2, secondary assay 2. 23% of 3,700 active. thallium flux FluoZin2 fluorescence; actives lie on both sides; F/F0 rise rate, 10–20 s post-thallium. AID 1715, 2009. shares compounds with KCC2 mod. normalized thallium flux at 10 µM;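 active = thallium flux slope more than 3 SD above or below the plate's solvent-only control mean, mostly below; inconclusive = the two repeat wells disagreed; inactive = no significant shift from solvent-only controls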;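 note: raw slope with 0.1% DMSO as baseline and bumetanide as block control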
HEK counter1: thallium flux modulation in parental HEK cells, confirmation, counter-screen for KCC2 modulator project, cell-based, counterscreen 1; shares compounds with KCC2 mod; HEK293 parental cells, thallium flux FluoZin2, ouabain; baseline-ratio fluorescence slope, 10–20 s after thallium; thallium flux rate (normalised fluorescence) at 10 µM; 46% of 3,700 active; AID 1716, 2009;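 active = thallium flux rate significantly above the same plate's solvent-only control wells, beyond their mean plus 3 SD; inconclusive = the two replicate wells gave conflicting results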
KCC2 retest ouab: KCC2 inhibitors and activators, ouabain retest, confirmation, HEK-KCC2 cells; shares compounds with KCC2 mod; HEK293-KCC2, thallium flux FluoZin2 fluorescence; bidirectional: low = inhibitor, high = activator; raw Tl+ flux slope (below DMSO = inhibition, above = activation) at 10 µM; 48% of 3,700 active;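 active = thallium flux slope beyond 3 SD from same-plate DMSO control mean in most replicates, usually higher, sometimes lower; inconclusive = repeat tests gave conflicting results; inactive = no significant difference from controls in most replicates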;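 note: slope of initial-normalized fluorescence between seconds 10 and 20 after thallium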
HEK counter2: native HEK Tl+ uptake effects, second counter-screen – HEK cells, counterscreen 2, counter-screen for KCC2 modulator project, confirmation; 33% of 3,700 active; HEK293 parental, thallium flux FluoZin-2 fluorescence slope; shares compounds with KCC2 mod; thallium flux slope at 10 µM;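 active = thallium flux slope above the same plate's solvent-control mean plus 3 SD in both duplicate wells; inconclusive = duplicate wells that disagreed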;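 note: run without ouabain in cells lacking the KCC2 cotransporter; slope of fluorescence scaled to its starting value between 10 and 20 s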
An asterisk follows results filed as active; i = inactive; ? = inconclusive; / = no result shown.

SMILES	KCNK9 block	KCNK3 inh	KCNQ1 pot	hERG protect	KCNQ1 inh	KCC2 mod	KCC2 sec1	KCC2 bumet counter	KCC2 sec2	HEK counter1	KCC2 retest ouab	HEK counter2
C=C(C)COc1ccc(-c2[nH]ncc2-c2ccccc2)c(O)c1	i	i	i	-13	i	-4.4*	0.011	?	0.035	0.0073	0.023	0.01
CCc1nnc(NC(=O)CSc2nnc(Cc3ccccc3)o2)s1	i	i	i	-7	i	/	0.0072	0.007	0.027	0.0063	?	0.0098
CC1CCc2sc(-c3n[nH]c(=S)o3)cc2C1 (stereo not drawn)	i	i	i	7.4*	i	39*	0.021*	0.1*	0.032	0.03*	0.053*	0.015*
O=C(Cc1ccccc1)c1c[nH]c(C(=O)NCCCn2ccnc2)c1	i	/	i	2	i	0.5	/	/	/	/	/	/
O=C(NCCN1CCC(Cc2ccccc2)CC1)C1CCCN(S(=O)(=O)c2cnc[nH]2)C1 (stereo not drawn)	i	i	i	0	i	-4*	0.0059	0.0049	0.029	0.0074	0.019	0.0093
Cc1cc(C)cc(NC(=O)[C@H](NC(=O)[C@@H]2Cc3ccccc3CN2)c2ccccc2)c1	i	i	i	-17	i	/	/	/	/	/	/	/
Cc1cc(-c2n[nH]c(=S)n2/N=C/c2cccc(O)c2)n[nH]1	i	i	i	-7	i	-0.074	/	/	/	/	/	/
COCC1CCN(Cc2c(C(=O)N3CCc4ccccc4C3)nc3ccc(Cl)cn23)C1 (stereo not drawn)	i	i	i	-6	i	/	/	/	/	/	/	/
CCSc1nc(=S)cc(C)[nH]1	i	i	24*	25*	i	46*	0.027*	0.052*	?	0.034*	0.043*	0.018*
O=C(CSc1ccc(-c2ccccc2)nn1)Nc1ccc2c(c1)OCCO2	i	i	i	-11	i	-6.2*	0.008	0.0049	0.022*	0.0064	0.014*	0.0097
O=C(Nc1ccccc1N1CCCC1)c1cc(=O)[nH]c2ccccc12	/	i	/	/	/	/	/	/	/	/	/	/
Cc1ccc(S(=O)(=O)NC(=S)NC2CCCCC2)cc1	i	i	i	7.5*	i	13*	0.016*	0.032*	0.037	?	0.034*	0.013
CCN1C(=O)/C(=C/C=C2/SCCN2C)SC1=S	i	i	i	-7	i	0.91	/	/	/	/	/	/
Cc1ccc(/C=N/n2c(-c3ccco3)n[nH]c2=S)cc1	i	i	i	-6	i	15*	0.007	0.028*	0.033	0.019*	0.031*	0.017*
O=C(COc1ccc([N+](=O)[O-])cc1)NNC(=S)NC(=O)c1ccc(Br)cc1	i	i	i	-6	7*	6*	?	0.029*	0.03	0.018*	0.027*	?
CC(=O)C(Sc1ncnc2sc3c(c12)CCCC3)C(C)=O	i	i	i	-7	i	6.4*	0.015*	0.1*	0.029	0.018*	?	0.013*
Oc1c(N=NC(=S)Nc2ccccc2F)c2ccccc2n1Cc1ccc(F)cc1	i	i	15*	55*	i	8.3*	0.019	0.03*	0.03	0.013*	0.019	0.014*
COCc1cc(CN2CCCC(C(=O)Nc3ccc(-c4ccco4)cc3)C2)ccc1OC (stereo not drawn)	i	i	i	-13	i	/	/	/	/	/	/	/
O=C(NCc1cccnc1)Nc1ccc(F)cc1F	i	i	i	-13	i	0.3	/	/	/	/	/	/
Cc1ccc(C)c(C2=NNC(=NCc3ccccc3)SC2)c1	i	i	i	-12	i	8.9*	0.01	0.038*	0.036	?	0.033*	?
CC1=NOC(=O)/C1=C\c1ccc(-c2ccc(Cl)c(C(=O)O)c2)o1	i	i	i	-10	i	0.78	/	/	/	/	/	/
O=C1OC(c2ccc3ccccc3c2O)(c2ccc3ccccc3c2O)c2ccccc21	/	i	/	/	/	/	/	/	/	/	/	/
S=c1[nH]nc(-c2ccco2)n1/N=C/c1cccc(Cl)c1	i	i	i	-13	i	9.2*	0.018	0.014*	0.031	0.012*	0.022*	0.016*
O=C(Cn1nc2ccccc2n1)N/N=C/c1cc(Cl)cc([N+](=O)[O-])c1O	/	i	/	/	/	-5.3*	0.0071	?	0.025*	0.0071	?	0.011
CCc1c(C)[nH]c2ccccc2c1=O	/	i	/	/	/	7.6*	0.0069	?	0.027	0.0077	0.019	0.01
